pIC50: −log10 of the molar value. Activity calls are given as the source filed them. The rule behind the calls is not given here.
Columns and labels:
SH-SY5Y [1] = assay: Cytotoxicity against human SH-SY5Y cells after 48 hrs by MTT assay; format: functional, cell-based
Method in brief: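 SH-SY5Y neuroblastoma cells treated 48 h across a dose range. Viability/proliferation read by MTT. IC50 taken from dose–response curves, mean ± SEM of at least eight determinations from two separate experiments.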

[2] = Inhibition of tubulin polymerization
SH-SY5Y [3] = assay: Cytotoxicity against human SH-SY5Y cells assessed as cell viability at 10 uM after 48 hrs by MTT assay relative to control; format: functional; conditions: for viability at 10 µM: read-out: Activity
Method in brief: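 Single-concentration screen: SH-SY5Y cells given 10 µM compound for 48 h. Viability read by MTT and expressed as % of untreated control. Mean ± SEM of three replicates.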

SH-SY5Y [4] = assay: Cell cycle arrest in human SH-SY5Y cells assessed as accumulation at G2/M phase at 2 times IC50 concentration after 16 hrs by FACS analysis (reference value: 15 +/- 4.8%); format: functional
SH-SY5Y [5] = assay: Cell cycle arrest in human SH-SY5Y cells assessed as accumulation at G0/G1 phase at 2 times IC50 concentration after 16 hrs by FACS analysis (reference value: 49 +/- 5.5%); format: functional
SH-SY5Y [6] = assay: Cell cycle arrest in human SH-SY5Y cells assessed as accumulation at S phase at 2 times IC50 concentration after 16 hrs by FACS analysis (reference value: 36 +/- 4%); format: functional

COc1ccc(/C=C(\C)C(=O)c2cc(OC)c(OC)c(OC)c2)cc1O
pIC50 (SH-SY5Y [1]): 9.68 | pIC50 [2]: 5.74

COc1cc(C(=O)c2cn(-c3cc(OC)c(OC)c(OC)c3)nn2)cc(OC)c1OC
Activity (SH-SY5Y [3]): inactive

COc1ccc(-n2cc(C(=O)c3cc(OC)c(OC)c(OC)c3)nn2)cc1OC
Activity (SH-SY5Y [3]): inactive

COc1ccc(C(=O)c2nn[nH]c2-c2cc(OC)c(OC)c(OC)c2)cc1
viability at 10 µM (SH-SY5Y [3]): > 70%

COc1ccc(-c2[nH]nnc2C(=O)c2cc(OC)c(OC)c(OC)c2)cc1
viability at 10 µM (SH-SY5Y [3]): > 70%

COc1ccc(/C=C/C(=O)c2cc(OC)c(OC)c(OC)c2)cc1O
Activity (SH-SY5Y [4]): 30% | Activity (SH-SY5Y [5]): 23% | pIC50 (SH-SY5Y [1]): 7.30 | Activity (SH-SY5Y [6]): 48% | viability at 10 µM (SH-SY5Y [3]): 17% | pIC50 [2]: 6.00

COc1cc(C(=O)c2cn(-c3ccc(OC(F)(F)F)cc3)nn2)cc(OC)c1OC
Activity (SH-SY5Y [3]): inactive

COc1ccccc1-n1cc(C(=O)c2cc(OC)c(OC)c(OC)c2)nn1
Activity (SH-SY5Y [3]): inactive

COc1ccc(C(=O)C#Cc2cc(OC)c(OC)c(OC)c2)cc1
Activity (SH-SY5Y [4]): 8% | Activity (SH-SY5Y [5]): 76% | Activity (SH-SY5Y [6]): 18% | viability at 10 µM (SH-SY5Y [3]): 20.4%

COc1cc(C(=O)c2cn(-c3ccc4c(c3)OCO4)nn2)cc(OC)c1OC
Activity (SH-SY5Y [3]): inactive

COc1cccc(-n2cc(C(=O)c3cc(OC)c(OC)c(OC)c3)nn2)c1O
Activity (SH-SY5Y [3]): inactive

COc1cccc(-n2cc(C(=O)c3cc(OC)c(OC)c(OC)c3)nn2)c1
Activity (SH-SY5Y [3]): inactive

COc1cc(OC)cc(-n2cc(C(=O)c3cc(OC)c(OC)c(OC)c3)nn2)c1
Activity (SH-SY5Y [3]): inactive

COc1ccc(-n2cc(C(=O)c3cc(OC)c(OC)c(OC)c3)nn2)cc1F
Activity (SH-SY5Y [3]): inactive

COc1ccc(-n2cc(C(=O)c3cc(OC)c(OC)c(OC)c3)nn2)cc1[N+](=O)[O-]
Activity (SH-SY5Y [3]): inactive

COc1ccc(-n2nnnc2C(=O)c2cc(OC)c(OC)c(OC)c2)cc1O
Activity (SH-SY5Y [4]): 29% | Activity (SH-SY5Y [5]): 41% | Activity (SH-SY5Y [6]): 30% | viability at 10 µM (SH-SY5Y [3]): 51.6%

COc1ccc(C#CC(=O)c2cc(OC)c(OC)c(OC)c2)cc1
Activity (SH-SY5Y [4]): 6% | Activity (SH-SY5Y [5]): 79% | Activity (SH-SY5Y [6]): 16% | viability at 10 µM (SH-SY5Y [3]): 27.7%

COc1cc(C(=O)c2cn(-c3ccc4ccccc4c3)nn2)cc(OC)c1OC
Activity (SH-SY5Y [3]): inactive

COc1cc(C(=O)c2cn(-c3cccc4ccccc34)nn2)cc(OC)c1OC
Activity (SH-SY5Y [3]): inactive

COc1cc(C(=O)c2cn(-c3cnc4ccccc4c3)nn2)cc(OC)c1OC
Activity (SH-SY5Y [3]): inactive

COc1cc(-n2cc(C(=O)c3cc(OC)c(OC)c(OC)c3)nn2)ccc1O
Activity (SH-SY5Y [3]): inactive

COc1cc(OC(F)(F)F)cc(-n2cc(C(=O)c3cc(OC)c(OC)c(OC)c3)nn2)c1
Activity (SH-SY5Y [3]): inactive

COc1ccc(-n2cc(C(=O)c3cc(OC)c(OC)c(OC)c3)nn2)cc1
Activity (SH-SY5Y [3]): inactive

COc1ccc(-n2cc(C(=O)c3cc(OC)c(OC)c(OC)c3)nn2)c(OC)c1
Activity (SH-SY5Y [3]): inactive

COc1ccc(-n2cc(C(=O)c3cc(OC)c(OC)c(OC)c3)nn2)cc1O
Activity (SH-SY5Y [3]): inactive
